Results from ChEMBL document CHEMBL2417509, “Synthesis and biological evaluation of prodigiosene conjugates of porphyrin, estrone and 4-hydroxytamoxifen” (2013).

Experiments:
Type in all cases: functional
SN12C = test: Cytotoxicity against human SN12C cells after 2 days by sulforhodamine B assay; details: 48 h
Outline: (§1)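 NCI60 multi-dose screen, 59 human tumour lines available. Cells exposed to compound across a 5-log mol/L concentration range for 2 days, then fixed and stained with sulphorhodamine B, optical density read. Growth inhibition calculated against time-zero control and untreated cells. GI50 derived from the dose series, average of two replicates.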

SK-OV-3 = test: Cytotoxicity against human SKOV3 cells after 2 days by sulforhodamine B assay; details: SK-OV-3, 48 h; outline: as §1
OVCAR-8 = test: Cytotoxicity against human OVCAR8 cells after 2 days by sulforhodamine B assay; details: OVCAR-8, 48 h; outline: as §1
OVCAR-5 = test: Cytotoxicity against human OVCAR5 cells after 2 days by sulforhodamine B assay; details: OVCAR-5, 48 h; outline: as §1
OVCAR-4 = test: Cytotoxicity against human OVCAR4 cells after 2 days by sulforhodamine B assay; details: OVCAR-4, 48 h; outline: as §1
OVCAR-3 = test: Cytotoxicity against human OVCAR3 cells after 2 days by sulforhodamine B assay; details: OVCAR-3, 48 h; outline: as §1
UACC-62 = test: Cytotoxicity against human UACC62 cells after 2 days by sulforhodamine B assay; details: UACC-62, 48 h
Outline: (§2)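 NCI DTP NCI60 multi-dose screen (59 human tumour lines available). Cells exposed to compound over a 5-log mol/L concentration range for 2 days, then fixed and stained with sulphorhodamine B, with optical density read. Growth inhibition calculated relative to time-zero cells and untreated cells, giving GI50 (half-maximal growth inhibition concentration). Average of two replicates.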

UACC-257 = test: Cytotoxicity against human UACC257 cells after 2 days by sulforhodamine B assay; details: UACC-257, 48 h; outline: as §2
SK-MEL-5 = test: Cytotoxicity against human SK-MEL-5 cells after 2 days by sulforhodamine B assay; details: SK-MEL-5, 48 h; outline: as §1
SK-MEL-28 = test: Cytotoxicity against human SK-MEL-28 cells after 2 days by sulforhodamine B assay; details: SK-MEL-28, 48 h; outline: as §1
MDA-MB-435 = test: Cytotoxicity against human MDA-MB-435 cells after 2 days by sulforhodamine B assay; details: MDA-MB-435, 48 h; outline: as §1
SK-MEL-2 = test: Cytotoxicity against human SK-MEL-2 cells after 2 days by sulforhodamine B assay; details: SK-MEL-2, 48 h; outline: as §1
M14 = test: Cytotoxicity against human M14 cells after 2 days by sulforhodamine B assay; details: M14, 48 h; outline: as §1
LOX IMVI = test: Cytotoxicity against human LOXIMVI cells after 2 days by sulforhodamine B assay; details: 48 h; outline: as §1
SF-295 = test: Cytotoxicity against human SF295 cells after 2 days by sulforhodamine B assay; details: SF-295, 48 h; outline: as §1
KM12 = test: Cytotoxicity against human KM12 cells after 2 days by sulforhodamine B assay; details: KM12, 48 h; outline: as §1
HCT-15 = test: Cytotoxicity against human HCT15 cells after 2 days by sulforhodamine B assay; details: HCT-15, 48 h; outline: as §1
HCT-116 = test: Cytotoxicity against human HCT116 cells after 2 days by sulforhodamine B assay; details: HCT-116, 48 h; outline: as §1
NCI-H460 = test: Cytotoxicity against human NCI-H460 cells after 2 days by sulforhodamine B assay; details: NCI-H460, 48 h; outline: as §1
NCI-H322M = test: Cytotoxicity against human NCI-H322M cells after 2 days by sulforhodamine B assay; details: 48 h; outline: as §1
NCI-H226 = test: Cytotoxicity against human NCI-H226 cells after 2 days by sulforhodamine B assay; details: NCI-H226, 48 h; outline: as §1
NCI-H23 = test: Cytotoxicity against human NCI-H23 cells after 2 days by sulforhodamine B assay; details: NCI-H23, 48 h; outline: as §1
HOP-62 = test: Cytotoxicity against human HOP62 cells after 2 days by sulforhodamine B assay; details: HOP-62, 48 h; outline: as §1
SR = test: Cytotoxicity against human SR cells after 2 days by sulforhodamine B assay; details: 48 h; outline: as §2
K562 = test: Cytotoxicity against human K562 cells after 2 days by sulforhodamine B assay; details: K562, 48 h; outline: as §1
HL-60(TB) = test: Cytotoxicity against human HL-60(TB) cells after 2 days by sulforhodamine B assay; details: HL-60, 48 h
Outline: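 NCI60 multi-dose screen: cells exposed to compound over a 5-log mol/L concentration range for 2 days, then fixed and stained with sulphorhodamine B and optical density read. Growth inhibition calculated relative to time-zero control and untreated cells; GI50 reported as average of two replicates.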

CCRF-CEM = test: Cytotoxicity against human CCRF-CEM cells after 2 days by sulforhodamine B assay; details: 48 h; outline: as §1
BT-549 = test: Cytotoxicity against human BT549 cells after 2 days by sulforhodamine B assay; details: BT-549, 48 h; outline: as §1
MCF7 = test: Cytotoxicity against human MCF7 cells after 2 days by sulforhodamine B assay; details: MCF7, 48 h; outline: as §1
UO-31 = test: Cytotoxicity against human UO31 cells after 2 days by sulforhodamine B assay; details: UO-31, 48 h; outline: as §2
[1] = read-out: LC50 (the source's name)

CC/C(=C(/c1ccc(OCCN(C)C)cc1)c1ccc(OC(=O)CCC(=O)C2=C(C)/C(=C/c3[nH]c(-c4ccc[nH]4)cc3OC)N=C2C)cc1)c1ccccc1
GI50 (SN12C): 3.09 µM | TGI (SN12C): 19.1 µM | CC50 (SN12C; [1]): 66.6 µM | GI50 (SK-OV-3): 7.17 µM | LC50 (concentration killing 50% of starting cells) (SK-OV-3): > 100 µM | TGI (SK-OV-3): 30.1 µM | GI50 (OVCAR-8): 2.76 µM | LC50 (OVCAR-8): 68 µM | TGI (OVCAR-8): 10.9 µM | GI50 (OVCAR-5): 6.99 µM | LC50 (OVCAR-5): 53.1 µM | TGI (OVCAR-5): 22 µM | GI50 (OVCAR-4): 1.5 µM | LC50 (concentration killing 50% of cells) (OVCAR-4): 61.5 µM | TGI (OVCAR-4): 14.8 µM | GI50 (OVCAR-3): 2.11 µM | LC50 (OVCAR-3): 38.7 µM | TGI (OVCAR-3): 10.6 µM | GI50 (UACC-62): 1.81 µM | TGI (UACC-62): 3.78 µM | CC50 (UACC-62; [1]): 7.88 µM | GI50 (UACC-257): 3.39 µM | TGI (UACC-257): 14.8 µM | CC50 (UACC-257; [1]): 79.7 µM | GI50 (SK-MEL-5): 1.53 µM | LC50 (concentration killing 50% of cells) (SK-MEL-5): 5.25 µM | TGI (SK-MEL-5): 3.22 µM | GI50 (SK-MEL-28): 2.94 µM | LC50 (SK-MEL-28): 46.3 µM | TGI (SK-MEL-28): 12.7 µM | GI50 (MDA-MB-435): 2.55 µM | TGI (MDA-MB-435): 10.3 µM | CC50 (MDA-MB-435; [1]): 50.5 µM | GI50 (SK-MEL-2): 2.45 µM | LC50 (SK-MEL-2): 25.3 µM | TGI (SK-MEL-2): 6.42 µM | GI50 (M14): 2.09 µM | TGI (M14): 5.19 µM | CC50 (M14; [1]): > 100 µM | GI50 (LOX IMVI): 0.44 µM | LC50 (LOX IMVI): 5.13 µM | TGI (LOX IMVI): 1.62 µM | GI50 (SF-295): 2.63 µM | LC50 (SF-295): > 100 µM | TGI (SF-295): 9.12 µM | GI50 (KM12): 1.2 µM | LC50 (KM12): 46.8 µM | TGI (KM12): 10.8 µM | GI50 (HCT-15): 0.93 µM | LC50 (HCT-15): > 100 µM | TGI (HCT-15): 4.58 µM | GI50 (HCT-116): 0.82 µM | LC50 (concentration killing 50% of cells vs time zero) (HCT-116): > 100 µM | TGI (HCT-116): 3.28 µM | GI50 (NCI-H460): 3.52 µM | LC50 (NCI-H460): > 100 µM | TGI (NCI-H460): 14.4 µM | GI50 (NCI-H322M): 11.6 µM | LC50 (concentration killing 50% of cells) (NCI-H322M): 57.5 µM | TGI (NCI-H322M): 25.7 µM | GI50 (NCI-H226): 6.53 µM | LC50 (NCI-H226): > 100 µM | TGI (NCI-H226): 25.2 µM | GI50 (NCI-H23): 4.03 µM | LC50 (concentration killing 50% of cells) (NCI-H23): 70 µM | TGI (NCI-H23): 18.7 µM | GI50 (HOP-62): 1.43 µM | TGI (HOP-62): 4.07 µM | CC50 (HOP-62; [1]): 49 µM | GI50 (SR): 0.69 µM | LC50 (concentration giving 50% net cell kill) (SR): > 100 µM | TGI (SR): 5.43 µM | GI50 (K562): 2.39 µM | LC50 (concentration killing 50% of cells) (K562): > 100 µM | TGI (K562): 6.4 µM | GI50 (HL-60(TB)): 3.16 µM | TGI (HL-60(TB)): 8.98 µM | CC50 (HL-60(TB); [1]): > 100 µM | GI50 (CCRF-CEM): 0.43 µM | TGI (CCRF-CEM): 7.21 µM | CC50 (CCRF-CEM; [1]): > 100 µM | GI50 (BT-549): 4.29 µM | LC50 (concentration killing 50% of cells present at time zero) (BT-549): 66.9 µM | TGI (BT-549): 21.5 µM | GI50 (MCF7): 0.03 µM | LC50 (concentration giving 50% net cell kill) (MCF7): 39.9 µM | TGI (MCF7): 2.81 µM | GI50 (UO-31): 1.7 µM | LC50 (UO-31): 30.1 µM | TGI (UO-31): 5.1 µM
